Screens: PubChem BioAssay, Johns Hopkins Ion Channel Center
TRPC6 act: activators of mouse TRPC6 channel; HEK293-TRPC6 membrane potential dye fluorescence; stronger effect = higher value; B-score at 10 µM; hit rate 0.13% among 310,000;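 active means B-score of the integrated fluorescence ratio above library mean plus 3 SD, and starting fluorescence ratio within library mean plus 5 SD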;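 further: higher score means more depolarization so channel activation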
TRPC4 potent: allosterically enhances the mouse TRPC4 cation channel. Q9QUQ5. HEK293 TRPC4beta/mu-opioid, DAMGO EC20, Fluo-4 Ca2+ flux; stronger effect = higher value. B-score at 10 µM. hit rate 0.42% among 310,000;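 active means B-score of calcium response area above 5 SD of library B-scores, with initial fluorescence ratio within 5 SD of library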;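 further: B-score of integrated fluorescence ratio over time as area under calcium response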
TRPC4 inh: blocks the mouse TRPC4 cation channel | HEK293 TRPC4beta/mu-opioid, DAMGO-evoked Fluo4 calcium flux; stronger effect = lower value | B-score at 10 µM | hit rate 0.39% among 300,000 | AID 2247;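 active means B-score over 3 SD under the library average, no early fluorescence shift, positive overall ratio signal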
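material = TRPC4beta/mu-opioid receptor HEK293 cell line | probe or stimulus = sequential submaximal and maximal DAMGO stimulation | compound dosing = one concentration per compound | measured by = Fluo4 Ca2+ flux fluorescence | evaluation = integrated fluorescence ratio relative to baseline, converted to per-well B score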
TRPC6 inhibitor: inhibitors of mouse TRPC6 channel; hit rate 1.1% among 310,000; B-score at 10 µM; HEK293-TRPC6, membrane potential dye, ACh-evoked depolarization; stronger effect = lower value;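 active means B-score under library mean minus 3 SD, initial fluorescence not abnormally high, positive integrated signal ratio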;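 further: B-score derived from integrated fluorescence ratio over the kinetic read; more negative B-score means stronger inhibition of depolarization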
TRPC4 act: TRPC4 (mouse) channel activation. Q9QUQ5. HEK293 TRPC4beta/mu-opioid, Fluo4 calcium fluorescence; stronger effect = higher value. B-score at 10 µM. hit rate 0.49% among 310,000. AID 2237;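 active means B-score above 5 SD of library B-scores, and initial fluorescence ratio not above library mean plus 5 SD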;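 further: positive B-score marks a calcium rise read as TRPC4 activation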
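Incubation: 45 min room-temperature Fluo4 loading, 110 s read / System: HEK293 cells stably co-expressing mouse TRPC4beta and mu-opioid receptor / Signal: Fluo4 fluorescence, kinetic / Control set: buffer (low) and maximal DAMGO (high) / Measure: integrated baseline-normalised fluorescence ratio, converted to per-well B score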
* hit, by the source's call; i = inactive. A selection: hits, their analogues and other compounds. The true share with any hit is near 2.3%.

SMILES | TRPC6 act | TRPC4 potent | TRPC4 inh | TRPC6 inhibitor | TRPC4 act
CC1CC(=O)c2c(cc3c(-c4c(O)cc(O)c5c(O)c6c(cc45)OC(C)CC6=O)c(O)cc(O)c3c2O)O1 (stereo not drawn) | 43* | i | i | i | i
CCOC(=O)C1C(c2ccc(O)c(O)c2)NC(=S)NC1(O)C(F)(F)F (stereo not drawn) | i | i | i | i | i
O=C(N/N=C/c1ccccc1F)NC1CCCCC1 | i | 21* | i | i | 177*
CCCn1c(-c2ccc(F)cc2)n[nH]c1=S | i | i | i | i | i
CC(=O)Nc1cccc(C(=O)OC(C(=O)c2ccc(C)cc2)c2ccccc2)c1 (stereo not drawn) | i | 17* | i | i | i
CCOCCCn1c(=S)[nH]c2cc(C(=O)NCCCN(CC)CC)ccc2c1=O | i | 24* | i | i | i
CC(C)C(=O)Nc1c2c(nc3ccccc13)N(C)CC2 | i | i | i | i | i
CCc1cc(=O)oc2cc(C)cc(OCC(=O)NCCCn3ccnc3)c12 | i | i | i | i | i
Nc1nonc1C(=O)NCCN=Cc1ccccc1O | i | i | i | i | 71*
COc1ccc(C=O)cc1Cn1ccnc1 | i | i | i | i | i
O=C1CCCC(=O)N1c1ccc(N2CCN(c3ccc([N+](=O)[O-])cc3)CC2)c([N+](=O)[O-])c1 | i | 21* | i | i | i
O=C1c2ccccc2C2(c3cc(C(F)(F)F)cc(C(F)(F)F)c3)NCCN12 (stereo not drawn) | i | i | -6* | i | i
CC(=O)c1cnc(Nc2nc(C)c3ccccc3n2)nc1C | i | i | i | i | i
CCOc1nc(C)cc(C)c1S(=O)(=O)c1cccc(C)c1 | i | 19* | i | i | i
CC(C)NC(=S)N1CCN(C/C=C/c2ccccc2)CC1 | i | i | -6* | i | i
COc1ccc(CCN2C(=S)N(C)C(=O)C2CC(=O)Nc2ccc(F)cc2)cc1 (stereo not drawn) | i | i | i | i | 120*
CCC(=O)NC(=S)Nc1ccc(NC(=O)COc2ccc(Cl)c(C)c2)cc1 | i | i | i | i | i
O=C(c1cc(COc2ccc(F)cc2Cl)on1)N(CCO)Cc1cccs1 | i | 11* | i | i | i
Cc1ccccc1C=Nc1ccccc1C(N)=O | i | i | i | i | i
Cn1c(=O)c2c(nc(CN3CCc4ccccc4C3)n2Cc2ccccc2F)n(C)c1=O | i | i | i | i | 169*
O=C1CC(N2CCN(c3nc4ccccc4s3)CC2)C(=O)N1c1cccc(F)c1 (stereo not drawn) | i | 10* | i | i | i
CN1CCc2c(sc3c2C(=O)NC(c2cccs2)N3)C1 (stereo not drawn) | i | i | i | i | i
O=C(Nc1cc(SCCO)cc([N+](=O)[O-])c1)c1ccc(Br)o1 | i | i | -5* | i | i
Cc1csc(CN(C)C(=O)CC2C(=O)NCCN2Cc2ccc(F)cc2Cl)n1 (stereo not drawn) | i | i | i | i | i
CCc1ccc(/C=C2/SC(=S)N(CCCC(=O)Nc3ccccc3C(=O)O)C2=O)cc1 | i | i | -6* | i | i
SMILES | TRPC6 act | TRPC4 potent | TRPC4 inh | TRPC6 inhibitor | TRPC4 act
CCCCN(CCCNC(=O)c1ccc(CS(=O)(=O)c2c(Cl)cccc2Cl)o1)Cc1ccccc1 | i | i | i | i | i
CCOC(=O)Cn1c(=O)oc2cc(S(=O)(=O)Nc3ccc(F)cc3)ccc21 | i | i | i | i | 47*
Fc1ccc(-n2cc(CNCCc3cccnc3)c(-c3ccccc3Cl)n2)cc1 | i | i | i | i | 124*
Cc1c(Cl)c(=O)n2c(=O)c(Cl)c(C)n12 | i | i | i | i | i
COc1ccc(-n2nc(C(=O)NCC(=O)NCc3ccc(F)cc3)c3ccccc3c2=O)cc1OC | i | i | i | i | i
CCCCC(CC)c1nnc(NC(=O)c2cccs2)s1 (stereo not drawn) | i | i | -9* | i | i
COc1cc2c(cc1OC)C(C)N(C(=O)C(NC(=O)c1ccccc1)C(C)C)CC2 (stereo not drawn) | i | i | i | i | 96*
O=C(NNC(=S)NC(=O)C12CC3CC(CC(C3)C1)C2)c1ccncc1 | i | i | i | i | 169*
Cc1onc(-c2ccccc2)c1C(=O)NNC(=O)c1ccccc1O | i | i | i | i | i
N#CCCn1nc(-c2ccccc2)c2ccccc2c1=O | i | i | i | i | i
c1ccc(COc2cccc(CNCc3cccnc3)c2)cc1 | i | i | -6* | i | i
O=C(NCC(c1cccs1)N1CCOCC1)c1ccc(Cl)c([N+](=O)[O-])c1 (stereo not drawn) | i | i | i | i | 90*
Cc1ccc(Cn2c(SCCN3CCCCC3)nc3c2c(=O)n(C)c(=O)n3C)cc1 | i | 70* | i | i | 43*
O=C(Cc1cccc(C(F)(F)F)c1)NCc1ccc(Cl)cc1 | i | i | i | i | i
C=CCN1C(=O)/C(=c2\sc3nc(=O)c(Cc4ccccc4Cl)nn3c2=O)c2ccccc21 | i | i | i | i | i
O=[N+]([O-])c1ccc(CSC2=NCCS2)cc1 | i | i | i | i | i
COc1ccccc1-c1cc(C(=O)N2CCN(c3ccccc3OC)CC2)no1 | i | i | -6* | i | i
Cc1ccc(S(=O)(=O)N2CCN(C(=O)c3cccs3)CC2)c(C)c1 | i | 11* | i | i | i
Cc1ccc(NC(=O)CN(C)C(=O)c2nn(C)c(=O)c3ccccc23)cc1 | i | i | i | i | i
COC(=O)c1ccc(Cn2cnc3cnccc32)cc1 | i | i | i | i | i
CN(C)CCOc1cc(Cl)cc(Cl)c1 | i | 26* | i | i | i
COc1cccc(C2=NCCc3cc4c(cc32)OCO4)c1OC | i | i | i | i | i
Cc1csc2c(N3CCN(C(=O)Nc4ccc(Cl)c(Cl)c4)CC3)ncnc12 | i | i | i | i | 91*
